Reference: ChEMBL document CHEMBL1250442, “Inhibiting gene expression at transcription start sites in chromosomal DNA with antigene RNAs” (Nat Chem Biol, 2005)
Activity calls are given as the source filed them. No cut-off for these calls is given here.

Tests used:
T47D [1] = experiment: Inhibition of PR-A gene expression in human T47D cells at 25 nM by syber green assay; format: functional
Summary of the method: (§1)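 T47D cells plated at 80,000/well without antibiotics two days before Oligofectamine transfection with agRNA duplex (25 or 100 nM final); medium changed at 24 h, harvest day 5 unless stated otherwise. TRIzol total RNA; PR mRNA by real-time PCR with SYBR Green: 50 °C 2 min, 95 °C 10 min, 40 cycles 95 °C 15 s/60 °C 1 min.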

T47D [2] = experiment: Inhibition of PR-B gene expression in human T47D cells at 25 nM by syber green assay; format: functional; summary of the method: as §1
T47D [3] = experiment: Inhibition of PR-A gene expression in human T47D cells at 25 nM by syber green assay in presence of 10 nM estradiol; format: functional, cell-based
T47D [4] = experiment: Inhibition of PR-B gene expression in human T47D cells at 25 nM by syber green assay in presence of 10 nM estradiol; format: functional, cell-based
T47D [5] = experiment: Inhibition of PR-A mRNA gene expression in human T47D cells at 100 nM by syber green assay; format: functional; summary of the method: as §1
T47D [6] = experiment: Inhibition of PR-B mRNA gene expression in human T47D cells at 100 nM by syber green assay; format: functional
Summary of the method: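 T47D cells in RPMI-1640 with 10% FBS, NEAA, insulin, 37 °C, 5% CO2. Plated two days before transfection without antibiotics. Oligofectamine-mediated duplex RNA transfection at 100 nM final, medium changed at 24 h, harvest five days post-transfection. Total RNA extracted with TRIzol. hPR mRNA quantified by SYBR Green qPCR: 50 °C 2 min, 95 °C 10 min, then 40 cycles of 95 °C 15 s / 60 °C 1 min.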

| SMILES | inhibition at 0.025 µM (T47D [1]) [%] | inhibition at 0.025 µM (T47D [2]) [%] | inhibition (T47D [3]) | inhibition (T47D [4]) | inhibition at 0.1 µM (T47D [5]) [%] | inhibition at 0.1 µM (T47D [6]) [%] |
| --- | --- | --- | --- | --- | --- | --- |
| Cc1cn(CC(=O)N(CCNC(=O)CN(CCNC(=O)CN(CCNC(=O)CN(CCNC(=O)CN(CCNC(=O)CN(CCNC(=O)CN(CCNC(=O)CN(CCNC(=O)CN(CCNC(=O)CN(CCNC(=O)CN(CCNC(=O)CN(CCNC(=O)CN(CCNC(=O)CN(CCNC(=O)CN(CCNC(=O)CN(CCNC(=O)CN(CCNC(=O)CN(CCNC(=O)CN(CCNC(=O)CN(CCNC(=O)CN)C(=O)Cn2cnc3c(N)ncnc32)C(=O)Cn2cnc3c(=O)[nH]c(N)nc32)C(=O)Cn2cnc3c(=O)[nH]c(N)nc32)C(=O)Cn2ccc(N)nc2=O)C(=O)Cn2cnc3c(=O)[nH]c(N)nc32)C(=O)Cn2ccc(=O)[nH]c2=O)C(=O)Cn2ccc(=O)[nH]c2=O)C(=O)Cn2cnc3c(=O)[nH]c(N)nc32)C(=O)Cn2ccc(=O)[nH]c2=O)C(=O)Cn2ccc(=O)[nH]c2=O)C(=O)Cn2cnc3c(N)ncnc32)C(=O)Cn2cnc3c(=O)[nH]c(N)nc32)C(=O)Cn2cnc3c(N)ncnc32)C(=O)Cn2cnc3c(N)ncnc32)C(=O)Cn2cnc3c(N)ncnc32)C(=O)Cn2cnc3c(=O)[nH]c(N)nc32)C(=O)Cn2ccc(N)nc2=O)C(=O)Cn2ccc(=O)[nH]c2=O)C(=O)Cn2cnc3c(=O)[nH]c(N)nc32)CC(=O)NCCN(CC(=O)NCC(=O)O)C(=O)Cn2cc(C)c(=O)[nH]c2=O)c(=O)[nH]c1=O | 57 | 73 | Active | Active | 80 | 99 |
| Cc1cn(CC(=O)N(CCNC(=O)CN(CCNC(=O)CN(CCNC(=O)CN(CCNC(=O)CN(CCNC(=O)CN(CCNC(=O)CN(CCNC(=O)CN(CCNC(=O)CN(CCNC(=O)CN(CCNC(=O)CN(CCNC(=O)CN(CCNC(=O)CN(CCNC(=O)CN(CCNC(=O)CN(CCNC(=O)CN(CCNC(=O)CN(CCNC(=O)CN(CCNC(=O)CN(CCNC(=O)CN(CCNC(=O)CN)C(=O)Cn2cnc3c(N)ncnc32)C(=O)Cn2cnc3c(=O)[nH]c(N)nc32)C(=O)Cn2ccc(N)nc2=O)C(=O)Cn2ccc(=O)[nH]c2=O)C(=O)Cn2cnc3c(=O)[nH]c(N)nc32)C(=O)Cn2ccc(=O)[nH]c2=O)C(=O)Cn2ccc(N)nc2=O)C(=O)Cn2ccc(=O)[nH]c2=O)C(=O)Cn2cnc3c(=O)[nH]c(N)nc32)C(=O)Cn2cnc3c(=O)[nH]c(N)nc32)C(=O)Cn2ccc(N)nc2=O)C(=O)Cn2ccc(N)nc2=O)C(=O)Cn2cnc3c(N)ncnc32)C(=O)Cn2cnc3c(=O)[nH]c(N)nc32)C(=O)Cn2ccc(=O)[nH]c2=O)C(=O)Cn2ccc(N)nc2=O)C(=O)Cn2ccc(N)nc2=O)C(=O)Cn2cnc3c(N)ncnc32)C(=O)Cn2ccc(N)nc2=O)CC(=O)NCCN(CC(=O)NCC(=O)O)C(=O)Cn2cc(C)c(=O)[nH]c2=O)c(=O)[nH]c1=O | 34 | 40 | Active | Active | 63 | 87 |
| Cc1cn(CC(=O)N(CCNC(=O)CN(CCNC(=O)CN(CCNC(=O)CN(CCNC(=O)CN(CCNC(=O)CN(CCNC(=O)CN(CCNC(=O)CN(CCNC(=O)CN(CCNC(=O)CN(CCNC(=O)CN(CCNC(=O)CN(CCNC(=O)CN(CCNC(=O)CN(CCNC(=O)CN(CCNC(=O)CN(CCNC(=O)CN(CCNC(=O)CN(CCNC(=O)CN(CCNC(=O)CN(CCNC(=O)CN)C(=O)Cn2cnc3c(N)ncnc32)C(=O)Cn2cnc3c(=O)[nH]c(N)nc32)C(=O)Cn2cnc3c(N)ncnc32)C(=O)Cn2cnc3c(=O)[nH]c(N)nc32)C(=O)Cn2cnc3c(=O)[nH]c(N)nc32)C(=O)Cn2cnc3c(N)ncnc32)C(=O)Cn2cnc3c(=O)[nH]c(N)nc32)C(=O)Cn2cnc3c(=O)[nH]c(N)nc32)C(=O)Cn2cnc3c(N)ncnc32)C(=O)Cn2cnc3c(=O)[nH]c(N)nc32)C(=O)Cn2cnc3c(=O)[nH]c(N)nc32)C(=O)Cn2ccc(N)nc2=O)C(=O)Cn2cnc3c(=O)[nH]c(N)nc32)C(=O)Cn2ccc(=O)[nH]c2=O)C(=O)Cn2ccc(=O)[nH]c2=O)C(=O)Cn2cnc3c(=O)[nH]c(N)nc32)C(=O)Cn2ccc(=O)[nH]c2=O)C(=O)Cn2ccc(=O)[nH]c2=O)C(=O)Cn2cnc3c(N)ncnc32)CC(=O)NCCN(CC(=O)NCC(=O)O)C(=O)Cn2cc(C)c(=O)[nH]c2=O)c(=O)[nH]c1=O | < 20 | < 20 | Active | Active | < 20 | < 20 |
| Cc1cn(CC(=O)N(CCNC(=O)CN(CCNC(=O)CN(CCNC(=O)CN(CCNC(=O)CN(CCNC(=O)CN(CCNC(=O)CN(CCNC(=O)CN(CCNC(=O)CN(CCNC(=O)CN(CCNC(=O)CN(CCNC(=O)CN(CCNC(=O)CN(CCNC(=O)CN(CCNC(=O)CN(CCNC(=O)CN(CCNC(=O)CN(CCNC(=O)CN(CCNC(=O)CN(CCNC(=O)CN(CCNC(=O)CN(CCNC(=O)CN)C(=O)Cn2ccc(=O)[nH]c2=O)C(=O)Cn2ccc(N)nc2=O)C(=O)Cn2ccc(=O)[nH]c2=O)C(=O)Cn2cnc3c(=O)[nH]c(N)nc32)C(=O)Cn2cnc3c(=O)[nH]c(N)nc32)C(=O)Cn2ccc(N)nc2=O)C(=O)Cn2ccc(N)nc2=O)C(=O)Cn2cnc3c(N)ncnc32)C(=O)Cn2cnc3c(=O)[nH]c(N)nc32)C(=O)Cn2ccc(=O)[nH]c2=O)C(=O)Cn2ccc(N)nc2=O)C(=O)Cn2ccc(N)nc2=O)C(=O)Cn2cnc3c(N)ncnc32)C(=O)Cn2ccc(N)nc2=O)C(=O)Cn2cnc3c(N)ncnc32)C(=O)Cn2cnc3c(=O)[nH]c(N)nc32)C(=O)Cn2ccc(N)nc2=O)C(=O)Cn2ccc(=O)[nH]c2=O)C(=O)Cn2cnc3c(=O)[nH]c(N)nc32)C(=O)Cn2cc(C)c(=O)[nH]c2=O)CC(=O)O)c(=O)[nH]c1=O | 38 | 50 | Active | Active | 97 | 100 |
| Cc1cn(CC(=O)N(CCNC(=O)CN(CCNC(=O)CN(CCNC(=O)CN(CCNC(=O)CN(CCNC(=O)CN(CCNC(=O)CN(CCNC(=O)CN(CCNC(=O)CN(CCNC(=O)CN(CCNC(=O)CN(CCNC(=O)CN(CCNC(=O)CN(CCNC(=O)CN(CCNC(=O)CN(CCNC(=O)CN(CCNC(=O)CN(CCNC(=O)CN(CCNC(=O)CN(CCNC(=O)CN(CCNC(=O)CN)C(=O)Cn2ccc(N)nc2=O)C(=O)Cn2cnc3c(=O)[nH]c(N)nc32)C(=O)Cn2ccc(=O)[nH]c2=O)C(=O)Cn2ccc(=O)[nH]c2=O)C(=O)Cn2cnc3c(=O)[nH]c(N)nc32)C(=O)Cn2ccc(=O)[nH]c2=O)C(=O)Cn2ccc(=O)[nH]c2=O)C(=O)Cn2cnc3c(N)ncnc32)C(=O)Cn2cnc3c(=O)[nH]c(N)nc32)C(=O)Cn2cnc3c(N)ncnc32)C(=O)Cn2cnc3c(N)ncnc32)C(=O)Cn2cnc3c(N)ncnc32)C(=O)Cn2cnc3c(=O)[nH]c(N)nc32)C(=O)Cn2ccc(N)nc2=O)C(=O)Cn2ccc(=O)[nH]c2=O)C(=O)Cn2cnc3c(=O)[nH]c(N)nc32)C(=O)Cn2ccc(=O)[nH]c2=O)C(=O)Cn2ccc(N)nc2=O)C(=O)Cn2ccc(=O)[nH]c2=O)CC(=O)NCCN(CC(=O)NCC(=O)O)C(=O)Cn2cc(C)c(=O)[nH]c2=O)c(=O)[nH]c1=O | < 20 | < 20 | Active | Active | 29 | 26 |
